Source: ChEMBL document CHEMBL3588752, “Synthesis and in Vitro Anticancer Activity of the First Class of Dual Inhibitors of REV-ERBβ and Autophagy” (J Med Chem, 2015)
One block for each molecule: values may come before it. The source made the active and inactive calls. No cut-off for these calls is given here.

Assays:
[1] = test system: LNCaP; experiment: Cytotoxicity against human LNCAP cells assessed as reduction in cell number incubated for 72 hrs; format: functional, cell-based
Summary of the method: (§1)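 RPMI-1640 with 4 mM L-glutamine and 10% FBS for culture. 2000 cells/well seeded overnight, then 72 h exposure to seven 3-fold dilutions (top 100 µM; top 900 µM for the reference autophagy inhibitor in MDA-MB-361). Cell number by CyQUANT relative to vehicle. IC50 from concentration–response curves, mean ± SEM, n ≥ 6.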

[2] = Reduction in GFP expression in human SKBR3 cells transfected with plasmids co-expressing GFP and shRNAs against REV-ERBbeta followed by compound treatment 24 hrs post-transfection and measured 48 hrs post dose; format: functional, cell-based; conditions: SK-BR-3
[3] = test system: LNCaP; experiment: Reduction in GFP expression in human LNCAP cells transfected with plasmids co-expressing GFP and shRNAs against REV-ERBbeta followed by compound treatment 24 hrs post-transfection and measured 48 hrs post dose; format: functional, cell-based
[4] = test system: HepG2; experiment: Reduction in GFP expression in human HepG2 cells transfected with plasmids co-expressing GFP and shRNAs against REV-ERBbeta followed by compound treatment 24 hrs post-transfection and measured 48 hrs post dose; format: functional, cell-based
[5] = Inhibition of cell proliferation of lung cancer cells (unknown origin); format: functional, cell-based; conditions: Cancer cell lines
[6] = test system: MDA-MB-361; experiment: Cytotoxicity against human MDA-MB-361 cells assessed as reduction in cell number incubated for 72 hrs; format: functional, cell-based; conditions: MDA-MB-361, 72 h; summary of the method: as §1
[7] = Inhibition of cell proliferation of breast cancer cells (unknown origin); format: functional, cell-based; conditions: Cancer cell lines
[8] = Inhibition of cell proliferation of PDAC cells (unknown origin); format: functional, cell-based
[9] = test system: HepG2; experiment: Cytotoxicity against human HepG2 cells assessed as reduction in cell number incubated for 72 hrs; format: functional, cell-based; conditions: HepG2, 72 h
Summary of the method: (§2)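 Grown in high-glucose DMEM with 4 mM L-glutamine, 10% FBS and 0.5 mM sodium pyruvate. Seeded at 2000 cells/well overnight, then treated 72 h with seven 3-fold dilutions from 100 µM. Cell number by CyQUANT, % of vehicle. IC50 by log(inhibitor)–response fit, mean ± SEM, n ≥ 6.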

[10] = Cytotoxicity against human SKBR3 cells assessed as reduction in cell number incubated for 72 hrs; format: functional, cell-based; conditions: SK-BR-3, 72 h
Summary of the method: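 McCoy's medium plus 10% FBS; 2000 cells/well, overnight attachment, 72 h treatment with seven 3-fold dilutions from 100 µM (900 µM top for the reference autophagy inhibitor). CyQUANT cell number as % of vehicle. IC50 by log(inhibitor)–response fitting, mean ± SEM of ≥6 experiments.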

[11] = test system: MCF7; experiment: Cytotoxicity against human MCF7 cells assessed as reduction in cell number incubated for 72 hrs; format: functional, cell-based; conditions: MCF7, 72 h; summary of the method: as §2
[12] = test system: HMEC; experiment: Cytotoxicity against HMEC cells assessed as reduction in cell number incubated for 72 hrs; format: cell-based; conditions: Homo sapiens
[13] = test system: BT-474; experiment: Cytotoxicity against human BT474 cells assessed as reduction in cell number incubated for 72 hrs; format: functional, cell-based; conditions: BT-474, 72 h
Summary of the method: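 Cells seeded at 2000/well and left overnight, then exposed 72 h to seven 3-fold serial dilutions from 100 µM. Cell number read by CyQUANT DNA dye (independent of metabolism), relative to vehicle as 100%. BT-474 grown in high-glucose DMEM, 4 mM L-glutamine, 10% FBS, 0.25 mM pyruvate.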

[14] = Toxicity against human BT474 cells assessed as reduction in cell number at 10 uM incubated for 16 hrs; format: cell-based; conditions: bt-474, 16 h
[15] = test system: BT-474; experiment: Inhibition of autophagy in human BT474 cells assessed as increase in LC3-II protein levels at 10 uM by immunoblot method; format: functional, cell-based
Summary of the method: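 BT-474 exposed 4 h at 10 µM. Protein extracted in RIPA buffer and immunoblotted for LC3B and GAPDH in TBS-T with 5% BSA. HRP secondary at 1:20000, ECL detection. Band densitometry reported as LC3B/GAPDH ratio.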

[16] = test system: BT-474; experiment: Lysosomotropic activity in human BT474 cells assessed as […] incubated for 24 hrs by lysosomotropy assay; format: functional, cell-based; conditions: BT-474, 24 h
Summary of the method: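 Seeded at 2000 cells/well overnight, then treated. Lysosomal staining (LysoTracker fluorescence) measured 24 h post-treatment. IC50 from concentration–response plots, mean ± SEM, N ≥ 6.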

[17] = target: T1, Nuclear receptor subfamily 1 group D member 2 (Homo sapiens) (UniProt Q14995); experiment: Inhibition of REV-ERBbeta in human BT474 cells assessed as increase in BMAL1 expression at 10 uM incubated for 16 hrs by immunoblot method; conditions: BT-474
T1 sequence (whole entry): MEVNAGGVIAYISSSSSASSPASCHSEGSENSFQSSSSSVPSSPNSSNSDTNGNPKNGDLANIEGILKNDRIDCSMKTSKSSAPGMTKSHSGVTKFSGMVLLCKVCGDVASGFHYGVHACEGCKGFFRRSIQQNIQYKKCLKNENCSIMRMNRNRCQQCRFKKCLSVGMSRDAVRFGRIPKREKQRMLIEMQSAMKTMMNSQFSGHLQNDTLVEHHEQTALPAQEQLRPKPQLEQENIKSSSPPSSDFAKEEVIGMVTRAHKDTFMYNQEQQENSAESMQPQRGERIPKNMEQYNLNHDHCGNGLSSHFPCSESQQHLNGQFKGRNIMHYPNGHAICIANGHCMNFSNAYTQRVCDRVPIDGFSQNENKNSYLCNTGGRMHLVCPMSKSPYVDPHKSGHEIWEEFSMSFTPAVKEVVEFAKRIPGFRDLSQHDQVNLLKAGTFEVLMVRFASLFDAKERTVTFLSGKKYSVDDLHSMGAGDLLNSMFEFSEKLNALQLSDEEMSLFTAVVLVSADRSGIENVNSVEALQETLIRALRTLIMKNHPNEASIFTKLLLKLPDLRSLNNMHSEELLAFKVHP

[18] = target: T1, Nuclear receptor subfamily 1 group D member 2 (Homo sapiens); experiment: (§3) Inhibition of REV-ERBbeta (unknown origin) expressed in HEK293 cells incubated for 24 hrs assessed as inhibition of receptor-mediated transcriptional repression by REV-ERB luciferase reporter assay; format: cell-based
Summary of the method: (§4)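 HEK-293 co-transfected with a REV-ERBβ expression plasmid and a reporter with two REV-ERB response elements driving Cypridina luciferase. Compounds added the next day; luciferase activity read after 24 h. IC50 from concentration–response plots, mean ± SEM, N ≥ 6.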

[19] = test system: LNCaP; experiment: Inhibition of autophagy in human LNCAP cells assessed as increase in GFP/RFP/LC3 chimera protein levels at 30 uM incubated for 4 hrs by fluorescent microscopy; format: functional, cell-based
Summary of the method: (§5)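 Cells transduced with LC3 fused to acid-sensitive GFP and acid-insensitive RFP. Compound or DMSO vehicle added 48 h post-transduction. After 4 h, GFP and RFP fluorescent dots counted by fluorescence microscopy.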

[20] = target: T1, Nuclear receptor subfamily 1 group D member 2 (Homo sapiens); experiment: Inhibition of REV-ERBbeta in human HepG2 cells assessed as […] at 10 uM incubated for 16 hrs by immunoblot method; format: cell-based
[21] = test system: LNCaP; experiment: Potency index, ratio of IC50 for chloroquine to IC50 for test compound against human LNCAP cells assessed as reduction in cell number incubated for 72 hrs; format: functional
Summary of the method: (§6)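 HepG2 was grown in high-glucose DMEM with 4 mM L-glutamine, 10% FBS and 0.5 mM pyruvate; LNCaP in RPMI-1640 with 4 mM L-glutamine and 10% FBS. Cells were seeded at 2000/well, left overnight, then given seven 3-fold dilutions from 100 µM for 72 h. Cell number was read by CyQUANT DNA stain against vehicle (100%). IC50s came from log(inhibitor)–response fits, ≥6 experiments, and chloroquine IC50 was divided by test IC50.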

[22] = target: T1, Nuclear receptor subfamily 1 group D member 2 (Homo sapiens); experiment: Inhibition of REV-ERBbeta in human LNCAP cells assessed as […] at 10 uM incubated for 16 hrs by immunoblot method; format: cell-based
[23] = test system: HepG2; experiment: Potency index, ratio of IC50 for chloroquine to IC50 for test compound against human HepG2 cells assessed as reduction in cell number incubated for 72 hrs; format: functional; summary of the method: as §6
[24] = test system: HepG2; experiment: Inhibition of autophagy in human HepG2 cells assessed as increase in GFP/RFP/LC3 chimera protein levels at 30 uM incubated for 4 hrs by fluorescent microscopy; format: functional, cell-based; summary of the method: as §5
[25] = target: T1, Nuclear receptor subfamily 1 group D member 2 (Homo sapiens); experiment: Inhibition of REV-ERBbeta in human SKBR3 cells assessed as […] at 10 uM incubated for 16 hrs by immunoblot method; format: cell-based; conditions: SK-BR-3
[26] = test system: SK-BR-3; experiment: Inhibition of autophagy in human SKBR3 cells assessed as increase in GFP/RFP/LC3 chimera protein levels at 30 uM incubated for 4 hrs by fluorescent microscopy; format: functional, cell-based; summary of the method: as §5
[27] = target: T2, Nuclear receptor subfamily 1 group D member 2 (Homo sapiens, UniProt Q14995); experiment: as §3; format: cell-based; summary of the method: as §4
T2 sequence (Q14995 whole entry): T1 sequence (whole entry)

Compound: CCN(CC)CCCC(C)Nc1ccnc2cc(Cl)ccc12 (racemic) [CHLOROQUINE]
- IC50 [1]: 32.9 µM
- Activity [2]: Active
- Activity [3]: Active
- Activity [4]: Active
- IC50 [5]: > 100 µM
- IC50 [6]: 97 µM
- IC50 [7]: > 100 µM
- IC50 [8]: 10 µM
- IC50 [9]: 25 µM
- IC50 [10]: 50.4 µM
- IC50 [11]: 23.4 µM

Compound: Oc1ccc(CNC2(c3ccccc3F)CCCC2)cc1CN1CCCCC1
- IC50 [12]: > 100 µM
- IC50 [13]: 35.6 µM

Compound: CN1CCN(Cc2cc(CNC3(c4ccccc4F)CCC3)ccc2O)CC1
- IC50 [13]: > 100 µM

Compound: Oc1ccc(CNC2(c3ccccc3F)CCCC2)cc1CN1CCN(c2ccccc2)CC1
- IC50 [12]: > 100 µM
- IC50 [13]: 37.8 µM

Compound: CN1CCN(Cc2ccc(CNC3(c4ccccc4F)CCCC3)cc2)CC1
- IC50 [13]: > 100 µM

- IC50 [16]: 10 µM
- inhibition [17]: Active
- inhibition [18]: Active
Compound: CN1CCN(Cc2cc(CNC3(c4ccc(F)cc4)CCCC3)ccc2O)CC1
- Activity [14]: Non-toxic
- IC50 [12]: > 100 µM
- inhibition [15]: Active
- IC50 [13]: 9.41 µM

- inhibition [20]: Active
- inhibition [22]: Active
- IC50 [16]: 10 µM
- inhibition [17]: Active
- inhibition [25]: Active
- IC50 [27]: 1.34 µM
Compound: CN1CCC(Cc2cccc(CNC3(c4ccc(F)cc4)CCCC3)c2)CC1
- Activity [14]: Non-toxic
- IC50 [1]: 8.68 µM
- inhibition [19]: Active
- IC50 [12]: > 100 µM
- IC50 [6]: 30.6 µM
- Ratio IC50 [21]: 4
- Ratio IC50 [23]: 10
- inhibition [15]: Active
- inhibition [24]: Active
- inhibition [26]: Active
- IC50 [9]: 2.73 µM
- IC50 [10]: 16 µM
- IC50 [13]: 2.1 µM
- IC50 [11]: 2.19 µM

Compound: Oc1ccc(CNC2(c3ccccc3F)CCCC2)cc1CN1CCN(Cc2ccccc2)CC1
- IC50 [12]: > 100 µM
- IC50 [13]: 34.7 µM

- IC50 [16]: 10 µM
- inhibition [17]: Active
- IC50 [27]: 17.5 µM
Compound: CN1CCN(Cc2cc(CNC3(c4ccccc4F)CCCC3)ccc2O)CC1
- Activity [14]: Non-toxic
- IC50 [12]: > 100 µM
- inhibition [15]: Active
- IC50 [13]: 30.1 µM

Compound: CN1CCN(Cc2ccccc2CNC2(c3ccccc3F)CCCC2)CC1
- IC50 [13]: > 100 µM

Compound: COc1ccccc1C1(NCc2ccc(O)c(CN3CCN(C)CC3)c2)CCCC1
- IC50 [12]: 17.4 µM
- IC50 [13]: 31.1 µM

Compound: CN1CCN(Cc2cc(CNC3(c4cccc(F)c4)CCCC3)ccc2O)CC1
- IC50 [12]: > 100 µM
- IC50 [13]: 14.2 µM

Compound: CCN(CC)Cc1cc(CNC2(c3ccccc3F)CCCC2)ccc1O
- IC50 [13]: > 100 µM

Compound: CC(=O)N1CCN(Cc2cc(CNC3(c4ccccc4F)CCCC3)ccc2O)CC1
- IC50 [13]: > 100 µM

Compound: CN1CCN(Cc2cccc(CNC3(c4ccccc4F)CCCC3)c2)CC1
- IC50 [12]: > 100 µM
- IC50 [13]: 34 µM

Compound: CC(C)N1CCN(Cc2cc(CNC3(c4ccccc4F)CCCC3)ccc2O)CC1
- IC50 [12]: > 100 µM
- IC50 [13]: 33.3 µM
